The results in this text go back to ChEMBL document CHEMBL5055625, “Saturated Oxo Fatty Acids (SOFAs): A Previously Unrecognized Class of Endogenous Bioactive Lipids Exhibiting a Cell Growth Inhibitory Activity” (J Med Chem, 2021).

Structures are written as SMILES. Active and inactive are the calls of the source. The calls are words filed in the database; no cut-off is given here.

Data set [1] deals with A549. The data set can be described thus: Growth inhibition of human A549 cells at 50 microM measured after 72 hrs by MTT assay. It counts as functional. The conditions noted are these: for inhibition of growth at 50 µM: read-out: GI. In a few lines:
(§1)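 A549, Caco-2 and SF268 cells were grown in DMEM (4.5 g/L glucose) with 10% heat-inactivated FBS and pen-strep at 37 °C, 5% CO2. After 24 h, medium was replaced with compound at 10, 25, 35, 50 or 75 μM (final 0.5% DMSO; vehicle controls) for 72 h. MTT (0.25 mg/mL final) was added for 3 h, formazan was dissolved in DMSO, and A570 minus A690 was read. Triplicate wells per condition were normalized to DMSO control as 100%; IC50 was taken from dose-response curves over ≥3 experiments.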
In general terms: Tetrazolium assays rely on reduction of a dye to a coloured formazan, in cell work by metabolically active cells.

For data set [2], the system named is HUVEC. The data set can be described thus: Growth inhibition of HUVEC cells upto 75 microM measured after 72 hrs by MTT assay. It counts as cell-based. The conditions noted are these: human.
Data set [3] relates to Caco-2. The experiment in a line: Growth inhibition of human Caco-2 cells up to 75 uM measured after 72 hrs by MTT assay. It counts as functional, cell-based. Put shortly:
as §1

The test system of data set [4] is A549. The data set can be described thus: Down regulation of […] protein expression in human A549 cells measured at 50 uM by Western blot analysis. It counts as functional, cell-based. In a few lines:
(§2)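 A549 cells were treated with 50 μM compound or DMSO and lysed in RIPA buffer; lysates were spun at 17 000g for 15 min at 4 °C and protein was measured by Bradford assay. 35 μg of protein was run on SDS-PAGE and semidry-transferred to nitrocellulose, then blocked 1 h in 5% BSA/TBS-0.1% Tween-20. Blots were probed overnight at 4 °C with anti-phospho-STAT3 and anti-STAT3 (1:1000) plus β-actin (1:20 000) as loading control, followed by secondary antibodies for 1.30 h at r.t.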
A general note: Immunoblotting shows a protein as a band on a membrane.

Data set [5] relates to A549. The experiment in a line: Antitumor activity against human A549 cells assessed as decrease in c-myc mRNA expression measured at 50 microM by RT-PCR analysis. In kind it is functional, cell-based. Put shortly: (§3)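 A549 cells were treated with 50 μM compound alongside DMSO controls. mRNA levels were measured by quantitative real-time RT-PCR and expressed relative to the DMSO control.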

Data set [6] relates to SF-268. The experiment in a line: Growth inhibition of human SF-268 cells upto 75 microM measured after 72 hrs by MTT assay. In kind it is functional, cell-based. In a few lines: as §1
In data set [7] the test system is A549. The data set can be described thus: Growth inhibition of human A549 cells measured after 72 hrs by MTT assay. In kind it is functional, cell-based. The settings on record: A549, 72 h. In a few lines:
as §1

Data set [8] concerns the target Signal transducer and activator of transcription 3 (Homo sapiens) (UniProt P40763). The experiment in a line: Inhibition of phosphorylated STAT3 expression in human A549 cells measured at 50 uM by Western blot analysis. In kind it is cell-based. In a few lines:
as §2

The test system of data set [9] is A549. The data set can be described thus: Antitumor activity against human A549 cells assessed as decrease in STAT3 mRNA expression measured at 50 microM by RT-PCR analysis. In kind it is functional, cell-based. In a few lines:
as §3

Sequence of Signal transducer and activator of transcription 3 (Homo sapiens) (P40763 whole entry): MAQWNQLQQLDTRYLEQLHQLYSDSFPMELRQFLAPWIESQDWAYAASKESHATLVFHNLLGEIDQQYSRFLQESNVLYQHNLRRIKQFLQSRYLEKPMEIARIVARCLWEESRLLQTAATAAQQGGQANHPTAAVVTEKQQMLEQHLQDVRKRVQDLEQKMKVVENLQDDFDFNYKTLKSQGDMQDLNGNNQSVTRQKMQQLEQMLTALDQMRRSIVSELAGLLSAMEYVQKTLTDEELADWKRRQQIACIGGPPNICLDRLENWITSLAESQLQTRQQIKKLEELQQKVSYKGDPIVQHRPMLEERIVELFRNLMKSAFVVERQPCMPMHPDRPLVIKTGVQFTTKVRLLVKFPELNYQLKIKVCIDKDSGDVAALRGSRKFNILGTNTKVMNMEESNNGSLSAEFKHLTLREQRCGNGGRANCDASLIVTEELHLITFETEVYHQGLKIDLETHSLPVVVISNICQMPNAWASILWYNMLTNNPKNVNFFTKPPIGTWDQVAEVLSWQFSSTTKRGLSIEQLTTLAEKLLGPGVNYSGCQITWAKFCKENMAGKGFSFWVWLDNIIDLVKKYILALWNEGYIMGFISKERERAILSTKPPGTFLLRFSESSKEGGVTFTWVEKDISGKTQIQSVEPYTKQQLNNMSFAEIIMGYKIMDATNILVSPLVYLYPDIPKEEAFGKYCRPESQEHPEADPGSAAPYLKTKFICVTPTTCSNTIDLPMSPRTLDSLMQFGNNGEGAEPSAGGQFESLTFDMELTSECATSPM

Regarding `CCCCCCCCCCC[C@@H](O)CCCCCC(=O)O`, the inhibition of growth at 50 µM in [1] is > 50%. For the same molecule, in [2], the Activity result is given as “Non-Toxic”.

On to `CCCCCCCCCCCCCCCCCC(=O)O`, for which, in data set [1], the “growth inhibition (GI)” value is “inactive”.

What is called IC50 is the midpoint of a concentration-inhibition curve. Read a low IC50 as greater potency in that assay. As for `CCCCCCCCCCCC(=O)CCCCCC(=O)O`, the “growth inhibition (GI)” value in data set [3] and in data set [6] was “inactive” in each case. The inhibition of growth at 50 µM in [1] was > 50%. The result in data set [4], in data set [5] and in data set [9] was Active. In data set [7], this molecule displayed a 50% inhibitory concentration (IC50) of 28 µM. Further, the inhibition result in data set [8] was “Active”.

`CCCCCCCCCCCCCC(=O)CCCC(=O)O`: the inhibition of growth at 50 µM in [1] was > 50%. In data set [7], this molecule came in with a half-maximal inhibitory concentration (IC50) of 49 µM.

Take `CCCCCCCCCCCCCCCC(=O)O`: the “growth inhibition (GI)” value in data set [1] is “inactive”.

Consider `CCCCCCCCCCCCC(=O)CCCCC(=O)O`, for which the “growth inhibition (GI)” value in data set [3] and in [6] was “inactive” in each case. Moreover, the inhibition of growth at 50 µM in [1] is > 50%. In addition, the outcome in data set [4], in data set [5] and in data set [9] was Active. In addition, the Activity result in [2] is on record as “Non-Toxic”. Moreover, the IC50 in data set [7] amounted to 26 µM. Moreover, in [8], the inhibition result is “Active”.

As to `CCCCCCCCCCC(=O)CCCCCCC(=O)O`, the “growth inhibition (GI)” value in data set [3] and in data set [6] was “inactive” each time. Also, the inhibition of growth at 50 µM in [1] was > 50%. Further, in data set [7], 37 µM corresponded to half-maximal inhibition (IC50).

Turning to `CCCCCCCCCC(O)CCCCCCCC(=O)O` (stereo not drawn), the inhibition of growth at 50 µM in data set [1] was > 50%.
